The source made the active and inactive calls. The calls are words filed in the database; no cut-off is given here.
Experiments:
[1] = molecular target: T1, Aurora kinase A (Homo sapiens) (UniProt O14965); assay: Inhibition of recombinant full length human N-terminal GST-tagged Aurora A expressed in baculovirus infected Sf9 cells at 1 uM using myelin basic protein as substrate after 60 mins by ADP-Glo luminescence assay relative to control
T1 sequence (whole entry): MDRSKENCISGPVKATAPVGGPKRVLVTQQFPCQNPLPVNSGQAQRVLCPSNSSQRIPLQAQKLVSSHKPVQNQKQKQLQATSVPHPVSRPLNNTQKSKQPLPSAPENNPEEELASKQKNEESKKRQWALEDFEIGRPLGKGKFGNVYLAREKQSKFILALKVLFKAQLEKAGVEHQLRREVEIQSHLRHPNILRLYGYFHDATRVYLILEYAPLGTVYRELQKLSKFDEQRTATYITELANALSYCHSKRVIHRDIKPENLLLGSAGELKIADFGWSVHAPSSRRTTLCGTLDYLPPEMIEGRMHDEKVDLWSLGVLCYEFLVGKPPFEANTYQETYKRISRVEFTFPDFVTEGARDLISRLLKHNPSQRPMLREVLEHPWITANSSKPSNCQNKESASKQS
Procedure, shortened: (§1)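 Purified active Aurora A or Aurora B with myelin basic protein substrate and 10 µM ATP; compounds dissolved in DMSO and tested at a single concentration (10 µM screen, or 1 µM). Reaction 60 min at room temperature, then ADP-Glo reagent 30 min and detection reagent 30 min; luminescence read. Inhibition expressed relative to 10 µM staurosporine.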

Aurora kinase B [2] = molecular target: T2, Aurora kinase B (Homo sapiens, UniProt Q96GD4); assay: Inhibition of recombinant full length human N-terminal GST-tagged Aurora B expressed in baculovirus infected Sf9 cells using myelin basic protein as substrate after 60 mins by ADP-Glo luminescence assay
Procedure, shortened: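 ADP-Glo assay with purified active Aurora B, myelin basic protein substrate, 10 µM ATP, 60 min kinase reaction at room temperature followed by luminescence detection. IC50 determined for compounds exceeding 50% inhibition relative to staurosporine, calculated by curve fitting.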

Aurora kinase B [3] = molecular target: T2, Aurora kinase B; assay: Inhibition of recombinant full length human N-terminal GST-tagged Aurora B expressed in baculovirus infected Sf9 cells at 1 uM using myelin basic protein as substrate after 60 mins by ADP-Glo luminescence assay relative to control; procedure, shortened: as §1
[4] = molecular target: T1, Aurora kinase A (Homo sapiens); assay: Inhibition of recombinant full length human N-terminal GST-tagged Aurora A expressed in baculovirus infected Sf9 cells at 10 uM using myelin basic protein as substrate after 60 mins by ADP-Glo luminescence assay relative to control; procedure, shortened: as §1
Aurora kinase B [5] = molecular target: T2, Aurora kinase B; assay: Inhibition of recombinant full length human N-terminal GST-tagged Aurora B expressed in baculovirus infected Sf9 cells at 10 uM using myelin basic protein as substrate after 60 mins by ADP-Glo luminescence assay relative to control; procedure, shortened: as §1
Aurora kinase B [6] = molecular target: T2, Aurora kinase B; assay: Inhibition of Aurora B in human HeLa cells assessed as reduction in histone H3 phosphorylation at Ser10 residue after 1 hr by Western blot analysis; type: cell-based
Procedure, shortened: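 HeLa cells synchronized in mitosis by a 16 h Monastrol block, then released into Monastrol-free medium containing inhibitor at graded concentrations; Hesperadin 5 µM and DMSO as references. Cells harvested 1 h after release, lysed in RIPA with protease/phosphatase inhibitors, 20 µg protein resolved on 8~15% SDS-PAGE. Immunoblotted for phospho-H3S10, total histone H3, α-tubulin and Aurora B.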

HeLa [7] = assay: Cell cycle arrest in human HeLa cells assessed as increase in accumulation at G2/M phase at 50 uM after 24 hrs by propidium iodide staining based flow cytometry relative to control; type: functional
Procedure, shortened: (§2)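 HeLa cells seeded the day before and exposed to inhibitor (10 or 50 µM) or DMSO for 24 h, harvested non-enzymatically, fixed in cold 70% EtOH at 4 °C for 2 h, stained with PI/Triton X-100 solution containing RNase A (25 °C, 20 min, dark). Cell cycle distribution was measured by flow cytometry, and the G2/M percentage was compared with DMSO.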

HeLa [8] = assay: Cell cycle arrest in human HeLa cells assessed as accumulation at G2/M phase at 50 uM after 24 hrs by propidium iodide staining based flow cytometry (reference value: 12 %); type: functional; procedure, shortened: as §2

T2 sequence (Q96GD4 whole entry): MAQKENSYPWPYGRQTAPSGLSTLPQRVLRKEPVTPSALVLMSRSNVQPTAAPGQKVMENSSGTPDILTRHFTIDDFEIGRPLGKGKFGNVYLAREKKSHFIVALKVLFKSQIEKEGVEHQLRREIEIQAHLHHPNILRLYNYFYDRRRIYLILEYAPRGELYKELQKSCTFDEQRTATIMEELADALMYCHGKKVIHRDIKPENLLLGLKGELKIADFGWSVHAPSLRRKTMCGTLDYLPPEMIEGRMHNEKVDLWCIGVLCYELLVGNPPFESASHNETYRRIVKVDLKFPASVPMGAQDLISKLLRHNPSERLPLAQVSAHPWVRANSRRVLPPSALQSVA

Structure (SMILES)	inhibition [1]	IC50 (Aurora kinase B [2])	inhibition (Aurora kinase B [3])	inhibition [4]	inhibition (Aurora kinase B [5])	further results
O=C(Nc1ccc(F)cc1)Nc1ccc(CNc2nc3ccc(OCCN4CCOCC4)cc3s2)cc1	inactive	700 nM	44%	–	–	–
O=C(Nc1ccc(Cl)cc1)Nc1cccc(CNc2nc3ccc(OCCN4CCOCC4)cc3s2)c1	inactive	1200 nM	31%	–	–	–
O=C(Nc1cccc(CNc2nc3ccc(OCCN4CCOCC4)cc3s2)c1)c1ccccc1	–	–	–	inactive	24%	–
O=C(Nc1ccc(CNc2nc3ccc(OCCN4CCOCC4)cc3s2)cc1)Nc1cccc(Cl)c1	inactive	460 nM	67%	–	–	–
O=C(Nc1ccc(CNc2nc3ccc(OCCN4CCOCC4)cc3s2)cc1)c1cccc(Cl)c1	–	1400 nM	–	inactive	91%	–
O=C(Nc1ccc(Br)cc1)Nc1ccc(CNc2nc3ccc(OCCN4CCOCC4)cc3s2)cc1	9%	90 nM	83%	–	–	inhibition (Aurora kinase B [6]): Dose-dependent effect; fold change (FC) (HeLa [7]): >2
O=C(Nc1cccc(CNc2nc3ccc(OCCN4CCOCC4)cc3s2)c1)c1ccc(Cl)cc1	–	6200 nM	–	inactive	42%	–
O=C(Nc1ccc(CNc2nc3ccc(OCCN4CCOCC4)cc3s2)cc1)Nc1ccc(Cl)c(Cl)c1	2%	270 nM	77%	–	–	–
CN(C)CCOc1ccc2nc(NCc3ccc(NC(=O)Nc4ccc(Cl)cc4)cc3)sc2c1	inactive	320 nM	65%	–	–	–
O=C(Nc1ccc(Cl)cc1)Nc1ccc(CNc2nc3ccc(OCCN4CCOCC4)cc3s2)cc1	inactive	120 nM	100%	–	–	inhibition (Aurora kinase B [6]): Dose-dependent effect; Activity (HeLa [8]): 17%
S=C(Nc1ccc(Cl)cc1)Nc1ccc(CNc2nc3ccc(OCCN4CCOCC4)cc3s2)cc1	3%	110 nM	94%	–	–	–
O=S(=O)(Nc1ccc(CNc2nc3ccc(OCCN4CCOCC4)cc3s2)cc1)c1ccc(Cl)cc1	–	–	–	inactive	28%	–
O=C(Nc1cccc(Cl)c1)Nc1cccc(CNc2nc3ccc(OCCN4CCOCC4)cc3s2)c1	inactive	1000 nM	33%	–	–	–
O=C(Nc1cccc(CNc2nc3ccc(OCCN4CCOCC4)cc3s2)c1)c1ccc(F)cc1	–	9000 nM	–	inactive	56%	–
O=S(=O)(Nc1ccc(CNc2nc3ccc(OCCN4CCOCC4)cc3s2)cc1)c1ccc(F)cc1	–	–	–	inactive	30%	–
O=C(Nc1ccc(Cl)c(Cl)c1)n1ccc(CNc2nc3ccc(OCCN4CCOCC4)cc3s2)n1	–	–	–	–	46%	–

Structure (SMILES)	inhibition [1]	IC50 (Aurora kinase B [2])	inhibition (Aurora kinase B [3])	inhibition [4]	inhibition (Aurora kinase B [5])	further results
O=C(Nc1ccc(Cl)cc1)n1ccc(CNc2nc3ccc(OCCN4CCOCC4)cc3s2)n1	–	–	–	–	31%	–
COc1ccc(C(=O)Nc2ccc(CNc3nc4ccc(OCCN5CCOCC5)cc4s3)cc2)cc1	–	700 nM	–	inactive	85%	–
O=C(Nc1ccc(CNc2nc3ccc(OCCN4CCOCC4)cc3s2)cc1)c1ccccc1	–	–	–	inactive	25%	–
O=C(Nc1ccccc1)Nc1ccc(CNc2nc3ccc(OCCN4CCOCC4)cc3s2)cc1	inactive	270 nM	91%	–	–	–
O=C(Nc1ccccc1)n1ccc(CNc2nc3ccc(OCCN4CCOCC4)cc3s2)n1	–	–	–	–	12%	–
O=C(Nc1ccccc1)Nc1cccc(CNc2nc3ccc(OCCN4CCOCC4)cc3s2)c1	inactive	3100 nM	37%	–	–	–
O=C(Nc1cccc(CNc2nc3ccc(OCCN4CCOCC4)cc3s2)c1)c1cccc(Cl)c1	–	–	–	inactive	30%	–
O=C(Nc1ccccc1CNc1nc2ccc(OCCN3CCOCC3)cc2s1)c1ccccc1	–	–	–	inactive	inactive	–
O=C(Nc1ccc(F)cc1)n1ccc(CNc2nc3ccc(OCCN4CCOCC4)cc3s2)n1	–	–	–	–	5%	–
COc1ccc(NC(=O)Nc2ccc(CNc3nc4ccc(OCCN5CCOCC5)cc4s3)cc2)cc1	inactive	250 nM	79%	–	–	–
O=C(Nc1cccc(CNc2nc3ccc(OCCN4CCOCC4)cc3s2)c1)c1ccc([N+](=O)[O-])cc1	–	–	–	inactive	17%	–
COc1ccc(NC(=S)Nc2ccc(CNc3nc4ccc(OCCN5CCOCC5)cc4s3)cc2)cc1	inactive	360 nM	72%	–	–	–
O=C(Nc1ccc(Br)cc1)n1ccc(CNc2nc3ccc(OCCN4CCOCC4)cc3s2)n1	–	–	–	–	31%	–
O=S(=O)(Nc1ccc(CNc2nc3ccc(OCCN4CCOCC4)cc3s2)cc1)c1ccccc1	–	–	–	inactive	16%	–
O=C(Nc1ccc(Cl)cc1)Nc1ccc(CNc2nc3ccc(OCCN4CCCCC4)cc3s2)cc1	inactive	2300 nM	5%	–	–	–
O=C(Nc1ccc(CNc2nc3ccc(OCCN4CCOCC4)cc3s2)cc1)c1ccc(Cl)cc1	–	3000 nM	–	inactive	59%	–

Source: ChEMBL document CHEMBL4033715, “Optimization and biological evaluation of 2-aminobenzothiazole derivatives as Aurora B kinase inhibitors” (Bioorg Med Chem, 2017)
